The list is not random: actives were taken first. Their share in the collection is about 3.9%.
NF-kB neuron act = NF-kB expression increase, human neuronal cells | NF-kB reporter expression; hits give high values | fold change at 12.5 µM | actives 1.6% (n = 190,000) | AID 1239; in the data active means fold change above about 3.3
STAT1 blocker = reduces IFN-gamma driven STAT1 reporter signal; inhibition, % at 5.5 µM; AID 920; NIH 3T3 STAT1-luciferase reporter, luminescence; actives 0.35% (n = 200,000);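 active means inhibition above a set limit, the mean inhibition across all tested compounds plus 3 SD, cut at about 34% in these data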
APP 5'UTR act = activates APP 5'UTR luciferase reporter | actives 1% (n = 190,000) | SH-SY5Y APP 5'UTR luciferase reporter, luminescence; zero percent = DMSO vehicle wells | activation, % at 2 µM;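 active means activation above a set limit, based on mean plus 3 SD of controls, cut at about 140% in these data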
Pf gamet viab = P. falciparum stage V gametocyte viability inhibition | P. falciparum stage V gametocytes, ATP luminescence, 24 h | actives 0.065% (n = 150,000) | inhibition, % at 10.9 µM | AID 743093;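 active means inhibition above the mean plus 3 SD of compounds within the control limits, set per campaign, cut at about 38% in these data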
STAT1 act = activators of IFN-gamma induced STAT1 signaling; actives 2.6% (n = 200,000); NIH 3T3 STAT1-luciferase reporter, luminescence; 100% = IFN-gamma alone, no compound; activation (% of control), % at 5.5 µM;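 active means activation above the screen-wide mean activation plus 3 SD, cut at about 130% in these data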
STAT3 activator = activators of IL-6 induced STAT3 signaling; U3A cells, IL-6 STAT3-luciferase reporter, luminescence; 100% = signal with IL-6 EC80 alone; actives 0.91% (n = 190,000); activation (% of control), % at 5.6 µM;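 active means activation above the screen-wide mean of compound activation plus 3 SD, cut at about 130% in these data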
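Test system: Human STAT1-deficient U3A cells with stable STAT3-luciferase reporter | Also added: Interleukin-6, 33 ng/mL | Timing: Compound pre-incubation 1 h before IL-6, then 6 h stimulation at 37 °C | Technique: Luciferase reporter luminescence | Read-out: Percent of IL-6-only median luminescence | Benchmarks: IL-6-only wells as 100% reference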
STAT1 activ conf = confirmation of STAT1 signaling activators | shares compounds with STAT1 act | NIH 3T3 STAT1-luciferase reporter, IFN-gamma potentiation, luminescence; 100% = IFN-gamma EC80 alone, no compound | activation (% of control), % at 5.7 µM | actives 97% (n = 1,200) | AID 1262;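 active means activation above a set limit carried over from the earlier primary STAT1 screen, cut at about 140% in these data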
NFkB act STAT1ct = NF-kappaB activation in STAT1 activator counter-screen. activation (% of control), % at 5.7 µM. shares compounds with STAT1 act. HEK293T NF-kB luciferase reporter, TNF-alpha stimulated, luminescence; 100% = TNF-alpha with vehicle only. actives 43% (n = 1,200);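 active means activation above the mean of solvent-only control wells plus 3 SD, set per campaign, cut at about 130% in these data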;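 further: TNF-alpha given at a submaximal dose yielding about 80% of full reporter signal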
STAT3 act 2 = counter-screen for STAT1 activators: human STAT3 activation. activation (% of control), % at 5.7 µM. U3A cells STAT3-luciferase reporter, IL-6, luminescence; cells lack STAT1; 100 = IL-6 alone, no compound effect. AID 1316. actives 46% (n = 1,200). shares compounds with STAT1 act;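 active means activation above the solvent-only control well mean plus 3 SD, set per plate batch, cut at about 110% in these data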;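 further: higher means more STAT3 reporter activation so hits are non-selective activators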
Of the large screens only hits and unclear results are named; the others gave an inactive call (follow-up assays come after a bar, where shown).

Cc1ccc(S(=O)(=O)NNC(=O)C(=O)NNS(=O)(=O)c2ccc(C)cc2)cc1	none
Cc1cccc(OCCCn2c(CO)nc3ccccc32)c1	none (no result: NF-kB neuron act, STAT1 blocker, APP 5'UTR act, STAT1 act, STAT3 activator)
CC(=O)Nc1ccc(NC(=O)Oc2ccccc2)cc1	none
O=C1NC(=O)C2(COC(c3cccc([N+](=O)[O-])c3)OC2)S1 (stereo not given)	none (no result: Pf gamet viab)
Cc1sc(NC(=O)c2ccco2)nc1-c1ccccc1	NF-kB neuron act 6.9, APP 5'UTR act 170, STAT1 act 202 (no result: Pf gamet viab) | STAT1 activ conf 237 | NFkB act STAT1ct 135 | STAT3 act 2 112
COc1ccc(/C=C2/NC(=O)N(CC(=O)Nc3cccc(C)c3)C2=O)cc1O	none
O=[N+]([O-])c1cccc(-c2nnc(-c3ccccc3)o2)c1	STAT1 act 153 | STAT1 activ conf 161 | NFkB act STAT1ct inactive | STAT3 act 2 inactive
CCOC(=O)c1c(NC(=O)CSc2nnc3ccccn23)sc2c1CCC2	none (no result: Pf gamet viab)
O=C(Nc1ncc(Cc2ccccc2)s1)c1cccs1	NF-kB neuron act 8.4, APP 5'UTR act 194, STAT1 act 154 | STAT1 activ conf 276 | NFkB act STAT1ct 142 | STAT3 act 2 122
CCC(C)NC(=O)c1cc(-c2ccc(OC)cc2)on1 (stereo not given)	NF-kB neuron act 3.4, STAT1 act 157 (no result: Pf gamet viab) | STAT1 activ conf 179 | NFkB act STAT1ct inactive | STAT3 act 2 inactive
CCc1ccc(NC(=O)N2CCC(c3ccccc3)C2)cc1 (stereo not given)	NF-kB neuron act 4.3, APP 5'UTR act 164, STAT1 act 161 | STAT1 activ conf 182 | NFkB act STAT1ct inactive | STAT3 act 2 inactive
COc1ccc2c(c1)Cc1sc(NC(=O)c3ccco3)nc1-2	NF-kB neuron act 3.9, APP 5'UTR act 186, STAT1 act 189 (no result: Pf gamet viab) | STAT1 activ conf 199 | NFkB act STAT1ct 147 | STAT3 act 2 inactive
Cc1ccc(Nc2n[nH]c(C)c2[N+](=O)[O-])cc1C	NF-kB neuron act 7.7, APP 5'UTR act 210, STAT1 act 191 (no result: Pf gamet viab) | STAT1 activ conf 239 | NFkB act STAT1ct 147 | STAT3 act 2 117
CC(=O)c1sc(NC(=O)c2ccco2)nc1-c1ccccc1	none (no result: Pf gamet viab)
Brc1ccc(-c2csc(N3CCOCC3)n2)cc1	NF-kB neuron act 3.4, STAT1 act 151 | STAT1 activ conf 190 | NFkB act STAT1ct 137 | STAT3 act 2 inactive
COc1ccc(-c2nc(N)c(C#N)c(-c3cccnc3)c2C)cc1	none (no result: NF-kB neuron act, STAT1 blocker, APP 5'UTR act, STAT1 act, STAT3 activator)
O=C(Nc1ncc(Cc2ccccc2)s1)C1COc2ccccc2O1 (stereo not given)	APP 5'UTR act 164, STAT1 act 184 | STAT1 activ conf 192 | NFkB act STAT1ct inactive | STAT3 act 2 114
Nc1ccc2oc(-c3cccc4ccccc34)nc2c1	none (no result: Pf gamet viab)
O=C(COc1ccc(F)cc1)NN1C(=O)CSC1=S	none
Cc1ccc(Cc2cnc(NC(=O)c3cccs3)s2)cc1	NF-kB neuron act 7.1, APP 5'UTR act 170, STAT1 act 171 | STAT1 activ conf 219 | NFkB act STAT1ct 143 | STAT3 act 2 133
CCc1c(C)[nH]c(C(=O)OCc2ccccc2)c1C	STAT1 act 152 | STAT1 activ conf 146 | NFkB act STAT1ct inactive | STAT3 act 2 inactive
Cc1ccc(C(=O)O/N=C(\N)c2ccccn2)c(Cl)c1	none (no result: NF-kB neuron act, STAT1 blocker, APP 5'UTR act, STAT1 act, STAT3 activator)
CC1(C)CC(=O)C=C(c2cccs2)C1	none (no result: NF-kB neuron act, STAT1 blocker, APP 5'UTR act, STAT1 act, STAT3 activator)
COc1ccc(-n2nnnc2-c2ccccc2)cc1	none (no result: Pf gamet viab)
Cc1ccc(-c2cc3nc4c(c(=O)n3[nH]2)CCCC4)cc1	STAT1 act 174 (no result: NF-kB neuron act) | STAT1 activ conf 232 | NFkB act STAT1ct inactive | STAT3 act 2 inactive
COC(=O)c1c(-c2ccccc2)csc1NC(=O)c1ccco1	STAT1 act 174 (no result: Pf gamet viab) | STAT1 activ conf 194 | NFkB act STAT1ct 135 | STAT3 act 2 inactive
Cc1ccc(OCc2ccc(Br)cc2)c([N+](=O)[O-])n1	NF-kB neuron act 3.8, APP 5'UTR act 156, STAT1 act 154 | STAT1 activ conf 175 | NFkB act STAT1ct 141 | STAT3 act 2 118
Cc1cc(C(=O)CSc2nnnn2C)c(C)n1C1CC1	none
COC(=O)c1c(C)[nH]c(C(=O)OCc2ccc(F)cc2)c1C	STAT1 act 152 | STAT1 activ conf 163 | NFkB act STAT1ct inactive | STAT3 act 2 inactive
CCc1cc2c(=O)c(-c3ccc4c(c3)OCCO4)coc2cc1OS(C)(=O)=O	STAT1 act 156 (no result: Pf gamet viab) | STAT1 activ conf 160 | NFkB act STAT1ct 137 | STAT3 act 2 117
O=c1c2c(nc3cc(-c4ccc(F)cc4)[nH]n13)CCC2	STAT1 act 152 (no result: Pf gamet viab) | STAT1 activ conf 176 | NFkB act STAT1ct inactive | STAT3 act 2 inactive
Clc1ccc(-c2csc(N3CCOCC3)n2)cc1	NF-kB neuron act 4.9, STAT1 act 160 (no result: Pf gamet viab) | STAT1 activ conf 176 | NFkB act STAT1ct 139 | STAT3 act 2 inactive
CCC(=O)Nc1sc2c(c1C#N)CCCCC2	none (no result: Pf gamet viab)
Cc1cc(C)n(-c2ccc(C(=O)Nc3sccc3C(N)=O)cc2)n1	APP 5'UTR act 171, STAT1 act 163 | STAT1 activ conf 211 | NFkB act STAT1ct inactive | STAT3 act 2 inactive
Cc1ccc(C(=O)Nc2nc3c(s2)CCCC3)o1	NF-kB neuron act 7.3, APP 5'UTR act 166, STAT1 act 155 | STAT1 activ conf 209 | NFkB act STAT1ct inactive | STAT3 act 2 inactive
O=C(Nc1nc2c(s1)CCCC2)c1ccc(Br)o1	NF-kB neuron act 6.2, APP 5'UTR act 163, STAT1 act 165 (no result: Pf gamet viab) | STAT1 activ conf 217 | NFkB act STAT1ct inactive | STAT3 act 2 inactive
Cc1cc(C(=O)CSc2nc3ccccc3[nH]2)c(C)n1Cc1ccco1	APP 5'UTR act 214, STAT1 act 165 | STAT1 activ conf 209 | NFkB act STAT1ct inactive | STAT3 act 2 inactive
O=C(Nc1nc(-c2cccs2)cs1)c1ccco1	NF-kB neuron act 3.6, APP 5'UTR act 196, STAT1 act 159 (no result: Pf gamet viab) | STAT1 activ conf 173 | NFkB act STAT1ct 134 | STAT3 act 2 inactive
Cc1cc(C)n(-c2ccc(C(=O)Nc3ccccn3)cc2)n1	NF-kB neuron act 4.1, APP 5'UTR act 142, STAT1 act 156 | STAT1 activ conf 181 | NFkB act STAT1ct inactive | STAT3 act 2 inactive
